Laboratory results reported in ChEMBL document CHEMBL4043246, “Discovery of novel [1,2,4]triazolo[4,3-a]quinoxaline aminophenyl derivatives as BET inhibitors for cancer treatment” (Bioorg Med Chem Lett, 2017).

Key:
[1] = target: Bromodomain-containing protein 4 (Homo sapiens, UniProt O60885); assay: Inhibition of BRD4 BD1-BD2 (unknown origin) using tetraacetylated histone peptide as substrate after 2 hrs by alphascreen assay
[2] = Stability in rat liver microsomes assessed as parent compound remaining after 30 mins; type: ADME, microsome; settings: read-out: Stability
In short: (§1)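 Incubated in vitro with mouse, rat or human liver microsomes for 30 minutes. Result expressed as percent of parent compound remaining.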

[3] = Half life in rat at 2 mg/kg, iv; type: ADME, organism-based; settings: in vivo
In short: (§2)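 Rat pharmacokinetics with single intravenous (2 mg/kg) or oral (5 or 20 mg/kg) dosing. Terminal half-life is reported in hours.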

[4] = Antiproliferative activity against human TY82 cells; type: functional, cell-based
[5] = AUCt in rat at 5 mg/kg, po; type: ADME, organism-based; settings: in vivo
In short: (§3)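 Rat pharmacokinetics with single dosing, either intravenous at 2 mg/kg or oral at 5 or 20 mg/kg. AUC is reported both to the last time point (AUCt) and extrapolated to infinity, in ug.hr/mL.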

[6] = Stability in mouse liver microsomes assessed as parent compound remaining after 30 mins; type: ADME, microsome; settings: read-out: Stability; in short: as §1
[7] = Clearance in rat at 2 mg/kg, iv; type: ADME, organism-based; settings: in vivo
THP-1 = assay: Antiproliferative activity against human THP1 cells; type: functional, cell-based
[8] = AUCinfinity in rat at 2 mg/kg, iv; type: ADME, organism-based; parameters: dose 2 mg/kg, time infinity, route intravenous; settings: in vivo; in short: as §3
[9] = Volume of distribution at steady state in rat at 2 mg/kg, iv; type: ADME, organism-based; settings: in vivo, read-out: Vdss
In short: (§4)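 Rat pharmacokinetics after a single intravenous dose of 2 mg/kg or oral doses of 5 mg/kg and 20 mg/kg. Reported parameters are Tmax, Cmax, T1/2, AUCt, AUC∞, CL, Vss and F(%). CL, Vss and F come from the intravenous/oral 2 and 5 mg/kg arms.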

Rattus norvegicus [10] = assay: Cmax in rat at 5 mg/kg, po; type: ADME, organism-based; parameters: dose 5 mg/kg, route oral; settings: in vivo
In short: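 Peak plasma level after single oral dosing in rat at 5 or 20 mg/kg. Cmax is given in mg/mL as printed, with Tmax in hours.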

Rattus norvegicus [11] = assay: Tmax in rat at 5 mg/kg, po; type: ADME, organism-based; settings: in vivo; in short: as §4
[12] = Stability in human liver microsomes assessed as parent compound remaining after 30 mins; type: ADME, microsome; settings: read-out: Stability; in short: as §1
[13] = Oral bioavailability in rat at 5 mg/kg; type: ADME, organism-based; settings: in vivo; in short: as §4
Rattus norvegicus [14] = assay: AUCinfinity in rat at 5 mg/kg, po; type: ADME, organism-based; parameters: dose 5 mg/kg, time infinity, route oral; settings: in vivo; in short: as §3
[15] = AUCt in rat at 2 mg/kg, iv; type: ADME, organism-based; settings: in vivo; in short: as §3
Rattus norvegicus [16] = assay: Half life in rat at 5 mg/kg, po; type: ADME, organism-based; settings: in vivo; in short: as §2

IC50 [1] [nM]	Compound	IC50 [4] [nM]	also measured
> 10000	CCc1nnc2c(Nc3cccc(CNC(=O)OC(C)(C)C)c3)nc3ccccc3n12		
17 to 68	Cc1nnc2c(Nc3cccc(CNC(=O)OC(C)(C)C)c3)nc3ccccc3n12	2500 to 7100	remaining at 0.5 h [2]: 0.19%; half-life [3]: 0.72 h; AUC(0-t) [5]: 2110 ng·h/mL; remaining at 0.5 h [6]: 0.12%; clearance [7]: 8.33 mL/min/kg; IC50 (THP-1): 3400 nM; AUC(0-inf) [8]: 4020 ng·h/mL; Vd [9]: 0.46 L/kg; Cmax (Rattus norvegicus [10]): 340 ng/mL; Tmax (Rattus norvegicus [11]): 3.42 h; remaining at 0.5 h [12]: 27%; bioavailability [13]: 20.9%; AUC (Rattus norvegicus [14]): 2390 ng·h/mL; AUC(0-t) [15]: 4020 ng·h/mL; t1/2 (Rattus norvegicus [16]): 3.69 h
	Cc1sc2c(c1C)C(c1ccc(Cl)cc1)=N[C@@H](CC(=O)Nc1ccc(O)cc1)c1nnc(C)n1-2 [BIRABRESIB]	67	IC50 (THP-1): 33 nM
200	CCC(=O)NCc1cccc(Nc2nc3ccccc3n3c(C)nnc23)c1	7600	
530	CC(=O)NCc1cccc(Nc2nc3ccccc3n3c(C)nnc23)c1	> 10000	
350	Cc1nnc2c(Nc3cccc(CN)c3)nc3ccccc3n12	> 10000	
6400	Cc1nnc2c(Nc3ccc(NC(=O)OC(C)(C)C)cc3)nc3ccccc3n12	> 10000	
120	Cc1nnc2c(Nc3cccc(NC(=O)OC(C)(C)C)c3)nc3ccccc3n12	> 10000	
> 10000	CC(C)(C)OC(=O)NCc1cccc(Nc2nc3ccccc3n3c(C(F)(F)F)nnc23)c1		
> 10000	CC(C)(C)OC(=O)NCc1cccc(Nc2nc3ccccc3n3cnnc23)c1		
97	Cc1nnc2c(Nc3cccc(CNC(=O)C(C)(C)C)c3)nc3ccccc3n12	> 10000	
> 10000	CC(C)(C)OC(=O)NCc1cccc(Nc2nc3ccccc3n3c(-c4ccccc4)nnc23)c1		
160	CCOC(=O)NCc1cccc(Nc2nc3ccccc3n3c(C)nnc23)c1	> 10000	IC50 (THP-1): > 10000 nM
2700	Cc1nnc2c(Nc3ccc(CNC(=O)OC(C)(C)C)cc3)nc3ccccc3n12	> 10000	
640	Cc1nnc2c(Nc3cccc(CNC(=O)c4ccccc4)c3)nc3ccccc3n12	8600	
1500	Cc1nnc2c(Nc3cccc(CNC(=O)OC(C)(C)C)c3)nccn12	> 10000	
	CCNC(=O)C[C@@H]1N=C(c2ccc(Cl)cc2)c2cc(OC)ccc2-n2c(C)nnc21 [MOLIBRESIB]	390	IC50 (THP-1): 290 nM
